According to ChEMBL document CHEMBL4038305, “Benzoxaborole Antimalarial Agents. Part 5. Lead Optimization of Novel Amide Pyrazinyloxy Benzoxaboroles and Identification of a Preclinical Candidate” (J Med Chem, 2017):

Assays:
Plasmodium berghei [1] = test: Antimalarial activity against Plasmodium berghei infected in Swiss Webster mouse assessed as mouse survival rate at 33 mg/kg administered once daily via oral gavage for 4 consecutive days beginning 1 hr after infection measured on day 8 post infection relative to control; type: functional
Outline: (§1)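 P. berghei-infected erythrocytes taken from a previously infected mouse were injected intraperitoneally. Oral dosing, once daily for 4 consecutive days, began 1 h after infection, in polyethylene glycol 300/propylene glycol/water (55/25/20 by weight). Chloroquine at 30 mg/kg was the positive control, with a vehicle-only group. Percent survival was recorded daily from day 4 to day 20.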

Plasmodium berghei [2] = test: Antimalarial activity against Plasmodium berghei infected in Swiss Webster mouse assessed as mouse survival rate at 33 mg/kg administered once daily via oral gavage for 4 consecutive days beginning 1 hr after infection measured on day 4 post infection relative to control; type: functional; outline: as §1
Plasmodium berghei [3] = test: Antimalarial activity against Plasmodium berghei infected in Swiss Webster mouse assessed as mouse survival rate at 3.7 mg/kg administered once daily via oral gavage for 4 consecutive days beginning 1 hr after infection measured on day 7 post infection relative to control; type: functional; outline: as §1
Plasmodium berghei [4] = test: Antimalarial activity against Plasmodium berghei infected in Swiss Webster mouse assessed as mouse survival rate at 0.4 mg/kg administered once daily via oral gavage for 4 consecutive days beginning 1 hr after infection measured on day 4 post infection relative to control; type: functional
Outline: (§2)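 Mice given an intraperitoneal injection of P. berghei-infected erythrocytes taken from a previously infected animal. Oral dosing once daily for 4 consecutive days, starting 1 h after infection. Vehicle: polyethylene glycol 300/propylene glycol/water (weight ratio 55/25/20). Percent survival recorded daily from day 4 to day 20. Chloroquine 30 mg/kg and vehicle-only groups served as controls.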

Plasmodium berghei [5] = test: Antimalarial activity against Plasmodium berghei infected in Swiss Webster mouse assessed as mouse survival rate at 3.7 mg/kg administered once daily via oral gavage for 4 consecutive days beginning 1 hr after infection measured on day 5 post infection relative to control; type: functional; outline: as §1
Plasmodium falciparum [6] = test: Antimalarial activity against chloroquine-resistant Plasmodium falciparum W2 infected in human erythrocytes after 48 hrs by YOYO-1 dye based flow cytometric analysis; type: functional, cell-based; conditions: W2, 48 h
Outline: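 P. falciparum W2 cultures were exposed to the compound for 48 h, with artemisinin and chloroquine as reference controls. IC50 was taken from two independent replicates.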

Plasmodium berghei [7] = test: Antimalarial activity against Plasmodium berghei infected in Swiss Webster mouse assessed as mouse survival rate at 0.4 mg/kg administered once daily via oral gavage for 4 consecutive days beginning 1 hr after infection measured on day 5 post infection relative to control; type: functional; outline: as §2
Plasmodium berghei [8] = test: Antimalarial activity against Plasmodium berghei infected in Swiss Webster mouse assessed as mouse survival rate at 100 mg/kg administered once daily via oral gavage for 4 consecutive days beginning 1 hr after infection measured on day 10 post infection relative to control; type: functional; outline: as §2
Plasmodium berghei [9] = test: Antimalarial activity against Plasmodium berghei infected in Swiss Webster mouse assessed as mouse survival rate at 100 mg/kg administered once daily via oral gavage for 4 consecutive days beginning 1 hr after infection measured on day 4 post infection relative to control; type: functional; outline: as §2
Plasmodium falciparum [10] = test: Antimalarial activity against chloroquine-sensitive Plasmodium falciparum 3D7 infected in human erythrocytes assessed as reduction in [3H]-hypoxanthine incorporation preincubated for 24 hrs followed by [3H]-hypoxanthine addition measured after 24 hrs by scintillation counting method; type: functional, cell-based
Outline: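 P. falciparum 3D7 cultures were exposed to the compound for 48 h, with atovaquone as the reference control. IC50 was taken from three replicates.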

Plasmodium berghei [11] = test: Antimalarial activity against Plasmodium berghei infected in Swiss Webster mouse assessed as mouse survival rate at 3.7 mg/kg administered once daily via oral gavage for 4 consecutive days beginning 1 hr after infection measured on day 4 post infection relative to control; type: functional; outline: as §1
Plasmodium berghei [12] = test: Antimalarial activity against Plasmodium berghei infected in Swiss Webster mouse assessed as mouse survival rate at 1.2 mg/kg administered once daily via oral gavage for 4 consecutive days beginning 1 hr after infection measured on day 6 post infection relative to control; type: functional; outline: as §2
Plasmodium berghei [13] = test: Antimalarial activity against Plasmodium berghei infected in Swiss Webster mouse assessed as mouse survival rate at 0.4 mg/kg administered once daily via oral gavage for 4 consecutive days beginning 1 hr after infection measured on day 7 post infection relative to control; type: functional; outline: as §2
Plasmodium berghei [14] = test: Antimalarial activity against Plasmodium berghei infected in Swiss Webster mouse assessed as mouse survival rate at 100 mg/kg administered once daily via oral gavage for 4 consecutive days beginning 1 hr after infection measured on day 9 post infection relative to control; type: functional; outline: as §2
Plasmodium berghei [15] = test: Antimalarial activity against Plasmodium berghei infected in Swiss Webster mouse assessed as mouse survival rate at 100 mg/kg administered once daily via oral gavage for 4 consecutive days beginning 1 hr after infection measured on day 11 post infection relative to control; type: functional; outline: as §2
Plasmodium berghei [16] = test: Antimalarial activity against Plasmodium berghei infected in Swiss Webster mouse assessed as mouse survival rate at 1.2 mg/kg administered once daily via oral gavage for 4 consecutive days beginning 1 hr after infection measured on day 4 post infection relative to control; type: functional; outline: as §2
Plasmodium berghei [17] = test: Antimalarial activity against Plasmodium berghei infected in Swiss Webster mouse assessed as mouse survival rate at 100 mg/kg administered once daily via oral gavage for 4 consecutive days beginning 1 hr after infection measured on day 8 post infection relative to control; type: functional; outline: as §2
Plasmodium berghei [18] = test: Antimalarial activity against Plasmodium berghei infected in Swiss Webster mouse assessed as mouse survival rate at 33 mg/kg administered once daily via oral gavage for 4 consecutive days beginning 1 hr after infection measured on day 11 post infection relative to control; type: functional; outline: as §1
Plasmodium berghei [19] = test: Antimalarial activity against Plasmodium berghei infected in Swiss Webster mouse assessed as mouse survival rate at 11 mg/kg administered once daily via oral gavage for 4 consecutive days beginning 1 hr after infection measured on day 8 post infection relative to control; type: functional; outline: as §1
[20] = Metabolic stability in human hepatocytes at 22 uM after 44 hrs; type: ADME, cell-based, Hepatocyte
Plasmodium berghei [21] = test: Antimalarial activity against Plasmodium berghei infected in Swiss Webster mouse assessed as mouse survival rate at 33 mg/kg administered once daily via oral gavage for 4 consecutive days beginning 1 hr after infection measured on day 13 post infection relative to control; type: functional; outline: as §1
Plasmodium berghei [22] = test: Antimalarial activity against Plasmodium berghei infected in Swiss Webster mouse assessed as mouse survival rate at 0.1 mg/kg administered once daily via oral gavage for 4 consecutive days beginning 1 hr after infection measured on day 7 post infection relative to control; type: functional; outline: as §2
Plasmodium berghei [23] = test: Antimalarial activity against Plasmodium berghei infected in Swiss Webster mouse assessed as mouse survival rate at 0.1 mg/kg administered once daily via oral gavage for 4 consecutive days beginning 1 hr after infection measured on day 4 post infection relative to control; type: functional; outline: as §2
Plasmodium berghei [24] = test: Antimalarial activity against Plasmodium berghei infected in Swiss Webster mouse assessed as mouse survival rate at 33 mg/kg administered once daily via oral gavage for 4 consecutive days beginning 1 hr after infection measured on day 14 post infection relative to control; type: functional; outline: as §1
Plasmodium berghei [25] = test: Antimalarial activity against Plasmodium berghei infected in Swiss Webster mouse assessed as mouse survival rate at 100 mg/kg administered once daily via oral gavage for 4 consecutive days beginning 1 hr after infection measured on day 14 post infection relative to control; type: functional; outline: as §2
Plasmodium falciparum [26] = test: Antimalarial activity against Plasmodium falciparum 3D7 0087/N9 infected in NOD/SCID IL2R gamma null mouse assessed as reduction in parasitemia administered once daily via oral gavage for 4 consecutive days measured on day 4 post infection; type: functional; conditions: 3D7 0087/N9, po, 96 h
Outline: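 Human-erythrocyte-engrafted NODscidIL2Rγnull mice carrying P. falciparum Pf3D70087/N9 in peripheral blood; compound given orally once daily for four consecutive days.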

Compound	survival at 33 mg/kg (Plasmodium berghei [1])	survival at 33 mg/kg (Plasmodium berghei [2])	survival at 3.7 mg/kg (Plasmodium berghei [3])	survival at 0.4 mg/kg (Plasmodium berghei [4])	survival at 3.7 mg/kg (Plasmodium berghei [5])	IC50 (Plasmodium falciparum [6])	survival at 0.4 mg/kg (Plasmodium berghei [7])	survival at 100 mg/kg (Plasmodium berghei [8])	survival at 100 mg/kg (Plasmodium berghei [9])	IC50 (Plasmodium falciparum [10])	survival at 3.7 mg/kg (Plasmodium berghei [11])	survival at 1.2 mg/kg (Plasmodium berghei [12])	survival at 0.4 mg/kg (Plasmodium berghei [13])	survival at 100 mg/kg (Plasmodium berghei [14])	survival at 100 mg/kg (Plasmodium berghei [15])	survival at 1.2 mg/kg (Plasmodium berghei [16])	survival at 100 mg/kg (Plasmodium berghei [17])	survival at 33 mg/kg (Plasmodium berghei [18])	survival at 11 mg/kg (Plasmodium berghei [19])	survival at 100 mg/kg (Plasmodium berghei [25])	other results
Cc1c(Oc2cnc(C(=O)N[C@@H](CO)CC(F)(F)F)cn2)ccc2c1B(O)OC2	100%	100%	0%	100%	100%	82.2 nM	100%	100%	100%	149 nM	100%	100%	0%	100%	0%	100%	100%	0%			
Cc1c(Oc2cnc(C(=O)NC(C)CO)cn2)ccc2c1B(O)OC2 (stereo unspecified)	0%	100%				342 nM		40%	100%	994 nM				80%	40%		100%		0%		
Cc1c(Oc2cnc(C(=O)N3CC(O)(C4CC4)C3)cn2)ccc2c1B(O)OC2	100%	100%	0%	100%	100%	51.7 nM	100%	100%	100%	134 nM	100%	100%	0%	100%	100%	100%	100%	40%		0%	Stability [20]: Stable; survival at 33 mg/kg (Plasmodium berghei [21]): 40%; survival at 0.1 mg/kg (Plasmodium berghei [22]): 0%; survival at 0.1 mg/kg (Plasmodium berghei [23]): 100%; survival at 33 mg/kg (Plasmodium berghei [24]): 0%; ED90 (Plasmodium falciparum [26]): < 5 mg/kg
Cc1c(Oc2cnc(C(=O)NCCO)cn2)ccc2c1B(O)OC2		100%	0%		100%	372 nM		0%	100%	1080 nM	100%	100%		40%		100%	40%				
CCCC1(O)CN(C(=O)c2cnc(Oc3ccc4c(c3C)B(O)OC4)cn2)C1	100%	100%	0%	100%	100%	15.9 nM	100%	100%	100%	54 nM	100%	100%	0%	100%	100%	100%	100%	100%	80%	80%	Stability [20]: Stable; survival at 33 mg/kg (Plasmodium berghei [21]): 100%; survival at 0.1 mg/kg (Plasmodium berghei [22]): 0%; survival at 0.1 mg/kg (Plasmodium berghei [23]): 100%; survival at 33 mg/kg (Plasmodium berghei [24]): 0%
CCC[C@H](CO)NC(=O)c1cnc(Oc2ccc3c(c2C)B(O)OC3)cn1	100%	100%	0%		100%	161 nM		100%	100%	201 nM	100%	100%		100%	20%	100%	100%			0%	ED90 (Plasmodium falciparum [26]): 2.5 mg/kg
